Data published in ChEMBL document CHEMBL1142436, “Design and synthesis of 4-substituted indolo[3,2-e][1,2,3]triazolo[1,5-a]pyrimidine derivatives with antitumor activity” (2008).

Key:
Type in all cases: functional
[1] = system: CCRF-CEM; test: Growth inhibition of human CCRF-CEM cells after 48 hrs
Summary of the method: (§1)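 NCI ~60-line screen. Cells were grown in RPMI 1640 with 5% FBS and 2 mM L-glutamine and plated at 5000–40000 cells/well. After a 24 h preincubation, five drug concentrations from DMSO stocks were added for 48 h at 37 °C. Cells were TCA-fixed, stained with SRB and read at 515 nm. GI50 was taken from time-zero and control absorbances and reported as pGI50.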

[2] = system: HL-60; test: Growth inhibition of human HL60 cells after 48 hrs; details: HL-60, 48 h; summary of the method: as §1
[3] = system: MOLT-4; test: Growth inhibition of human MOLT4 cells after 48 hrs; details: MOLT-4, 48 h; summary of the method: as §1
[4] = system: RPMI-8226; test: Growth inhibition of human RPMI8226 cells after 48 hrs; details: RPMI-8226, 48 h; summary of the method: as §1
[5] = system: EKVX; test: Growth inhibition of human EKVX cells after 48 hrs; summary of the method: as §1
[6] = system: HOP-92; test: Growth inhibition of human HOP92 cells after 48 hrs; details: HOP-92, 48 h; summary of the method: as §1
[7] = system: NCI-H226; test: Growth inhibition of human NCI-H226 cells after 48 hrs; details: NCI-H226, 48 h; summary of the method: as §1
[8] = system: NCI-H23; test: Growth inhibition of human NCI-H23 cells after 48 hrs; details: Homo sapiens, NCI-H23, 48 h; summary of the method: as §1
[9] = system: NCI-H322M; test: Growth inhibition of human NCI-H322M cells after 48 hrs; summary of the method: as §1
[10] = system: NCI-H522; test: Growth inhibition of human NCI-H522 cells after 48 hrs; details: NCI-H522, 48 h; summary of the method: as §1
[11] = system: HCT-116; test: Growth inhibition of human HCT116 cells after 48 hrs; details: HCT-116, 48 h; summary of the method: as §1
[12] = system: HT-29; test: Growth inhibition of human HT29 cells after 48 hrs; details: HT-29, 48 h; summary of the method: as §1
[13] = system: KM12; test: Growth inhibition of human KM12 cells after 48 hrs; details: KM12, 48 h; summary of the method: as §1
[14] = system: SF-268; test: Growth inhibition of human SF268 cells after 48 hrs; details: SF-268, 48 h; summary of the method: as §1
[15] = system: SF-295; test: Growth inhibition of human SF295 cells after 48 hrs; details: SF-295, 48 h; summary of the method: as §1
[16] = system: SF-539; test: Growth inhibition of human SF539 cells after 48 hrs; details: SF-539, 48 h; summary of the method: as §1
[17] = read-out: Log LC50 (the source's name) (converted)

**Q.** Which GI50 [1] does the source give for `CCOC(=O)CNC(=O)CCCn1c(=O)c2c3ccccc3n(C)c2n2nnc(-c3ccccc3)c12` here?
**A.** 26.3 µM

**Q.** What about the LC50 [1] of the same molecule?
**A.** > 50.1 µM

**Q.** And the TGI ([1]; read-out: pTGI (converted))?
**A.** > 50.1 µM

**Q.** And the GI50 [2]?
**A.** 20.4 µM

**Q.** And the LC50 [2]?
**A.** > 50.1 µM

**Q.** What about the TGI ([2]; read-out: pTGI (converted)) of the same molecule?
**A.** > 50.1 µM

**Q.** And the GI50 [3]?
**A.** > 50.1 µM

**Q.** And the LC50 [3]?
**A.** > 50.1 µM

**Q.** What about the TGI ([3]; read-out: pTGI (converted)) of the same molecule?
**A.** > 50.1 µM

**Q.** And the GI50 [4]?
**A.** 10.7 µM

**Q.** What about the LC50 [4] of the same molecule?
**A.** > 50.1 µM

**Q.** And the TGI ([4]; read-out: pTGI (converted))?
**A.** 33.9 µM

**Q.** And the GI50 [5]?
**A.** > 50.1 µM

**Q.** What about the LC50 [5] of the same molecule?
**A.** > 50.1 µM

**Q.** What about the TGI ([5]; read-out: pTGI (converted)) of the same molecule?
**A.** 20.4 µM

**Q.** What about the GI50 [6] of the same molecule?
**A.** > 50.1 µM

**Q.** And the LC50 [6]?
**A.** 3.63 µM

**Q.** And the TGI ([6]; read-out: pTGI (converted))?
**A.** 14.8 µM

**Q.** What about the GI50 [7] of the same molecule?
**A.** 25.1 µM

**Q.** And the CC50 [7, 17]?
**A.** > 50.1 µM

**Q.** And the TGI ([7]; read-out: pTGI)?
**A.** > 50.1 µM

**Q.** What about the GI50 [8] of the same molecule?
**A.** 11.7 µM

**Q.** And the CC50 [8, 17]?
**A.** > 50.1 µM

**Q.** And the TGI ([8]; read-out: pTGI (converted))?
**A.** > 50.1 µM

**Q.** And the GI50 [9]?
**A.** > 50.1 µM

**Q.** And the LC50 [9]?
**A.** > 50.1 µM

**Q.** And the TGI ([9]; read-out: pTGI (converted))?
**A.** > 50.1 µM

**Q.** What about the GI50 [10] of the same molecule?
**A.** 6.46 µM

**Q.** What about the LC50 [10] of the same molecule?
**A.** > 50.1 µM

**Q.** What about the TGI ([10]; read-out: pTGI (converted)) of the same molecule?
**A.** 20 µM

**Q.** And the GI50 [11]?
**A.** 9.12 µM

**Q.** And the LC50 [11]?
**A.** > 50.1 µM

**Q.** And the TGI ([11]; read-out: pTGI (converted))?
**A.** 27.5 µM

**Q.** What about the GI50 [12] of the same molecule?
**A.** > 50.1 µM

**Q.** And the LC50 (concentration killing 50% of cells) [12]?
**A.** > 50.1 µM

**Q.** And the TGI ([12]; read-out: pTGI (converted))?
**A.** > 50.1 µM

**Q.** And the GI50 [13]?
**A.** > 50.1 µM

**Q.** And the LC50 [13]?
**A.** > 50.1 µM

**Q.** And the TGI ([13]; read-out: pTGI (converted))?
**A.** > 50.1 µM

**Q.** What about the GI50 [14] of the same molecule?
**A.** 14.1 µM

**Q.** And the CC50 [14, 17]?
**A.** > 50.1 µM

**Q.** And the TGI ([14]; read-out: pTGI (converted))?
**A.** > 50.1 µM

**Q.** What about the GI50 [15] of the same molecule?
**A.** 4.79 µM

**Q.** And the LC50 [15]?
**A.** > 50.1 µM

**Q.** And the TGI ([15]; read-out: pTGI (converted))?
**A.** 17.4 µM

**Q.** And the GI50 [16]?
**A.** 4.27 µM

**Q.** What about the LC50 (concentration killing 50% of cells) [16] of the same molecule?
**A.** 28.8 µM

**Q.** And the TGI ([16]; read-out: pTGI (converted))?
**A.** 11.7 µM
